Published values pooled from the literature.
Lines come from different studies, so protocols differ.
EGFR: Epidermal growth factor receptor (EGFR, Homo sapiens, UniProt P00533)
EGFR L858R/T790M: Epidermal growth factor receptor (EGFR, Homo sapiens, UniProt P00533, L858R/T790M)

| SMILES | target | test | setting | measurement | result |
| --- | --- | --- | --- | --- | --- |
| Nc1ncc(-c2nc(N3CCOCC3)nc(N3CCOCC3)n2)c(C(F)F)n1 | Epidermal growth factor receptor (EGFR, Homo sapiens, UniProt P00533, L861Q) | cell-free assay, competition with immobilised ligand | 10 µM | remaining binding | 77% |
| COc1ncccc1-c1cnn2ccc(N3CCN(C(=O)OC(C)C)CC3)nc12 | EGFR | binding, competition with immobilised ligand | 1 µM | remaining binding | 89% |
| Cn1cc(-c2cc(F)cc(N3CCn4c(cc5c4CCCC5)C3=O)c2CO)cc(Nc2ccc(N3CCN(C4COC4)CC3)cn2)c1=O | EGFR | enzyme activity, inhibitor | 0.1 µM | inhibition | 7% |
| CC(C)(C)c1cc(C=C(C#N)C#N)cc(Br)c1O | EGFR | enzyme activity, inhibitor | 0.5 µM | remaining activity | 106% |
| N#CC1(c2ccccn2)CCN(Cc2cc(C(=O)O)c(=O)n3ccccc23)CC1 | EGFR | cell-free assay, competition with immobilised ligand | 1 µM | remaining binding | 83% |
| Cc1nn(C)cc1-c1nc2c(N3CCN(Cc4ccc(Cl)cc4)CC3)c(Cl)cnc2[nH]1 | Epidermal growth factor receptor (EGFR, Homo sapiens, UniProt P00533, T790M) | binding, competition with immobilised ligand | 1 µM | remaining binding | 82% |
| C#Cc1n[nH]c2c(-c3cn([C@@H](C)c4ccccn4)c(=O)[nH]c3=O)cc(F)cc12 | EGFR L858R/T790M | enzyme activity, inhibitor | 0.1 µM | inhibition | -3.6% |
| Cn1cncc1[C@](O)(COc1ccc(C#N)cc1-c1ccc(OC(F)(F)F)cc1)c1ccc(C#N)cc1 | Epidermal growth factor receptor (EGFR, Homo sapiens, UniProt P00533, del747-752/P753S) | cell-free assay, competition with immobilised ligand | 1 µM | remaining binding | 76% |
| COc1ccc2c(c1)/C(=C/c1cnc[nH]1)C(=O)N2 | EGFR | cell-free assay | 0.5 µM | remaining signal | 99.4% |
| C[C@H](C(=O)N[C@H]1COc2ccccc2[C@@H]1S(C)(=O)=O)c1ccc(F)cc1 | EGFR | enzyme activity, inhibitor | 10 µM | inhibition | 1% |
| C#Cc1n[nH]c2c(-c3cn([C@@H](C)c4ccccc4)c(=O)[nH]c3=O)cc(F)cc12 | EGFR L858R/T790M | enzyme activity, inhibitor | 0.1 µM | inhibition | -4.9% |
| CC(C)[C@@H]1NC(=O)[C@H](C)NC(=O)[C@H](C)NC(=O)[C@H](Cc2ccc(O)cc2)NC(=O)[C@H](Cc2ccc(O)cc2)NC(=O)[C@H](Cc2ccccc2)NC(=O)[C@@H](Cc2ccc(O)cc2)NC(=O)CSC[C@@H](C(=O)NCC(N)=O)NC(=O)[C@H](C)NC(=O)[C@H](CCCNC(=N)N)NC(=O)[C@H](CCCNC(=N)N)NC(=O)[C@H](Cc2ccc(O)cc2)NC(=O)[C@H](C(C)C)NC(=O)[C@H](C(C)C)NC(=O)[C@H](CC(N)=O)NC1=O | EGFR | binding, SPR | – | kon | 38800 M⁻¹ s⁻¹ |
| c1ccc(C(NCCNC(c2ccccc2)c2ccccc2)c2ccccc2)cc1 | EGFR | enzyme activity, inhibitor | 10 µM | inhibition | -8% |
